# Screening data: PubChem, Johns Hopkins Ion Channel Center
# A selection: hits, their analogues and other compounds. The true share with any hit is near 2.3%.
# TRPC4 act – opens the mouse TRPC4 cation channel | HEK293 TRPC4beta/mu-opioid, Fluo4 calcium fluorescence; hits give high values | B-score at 10 µM | actives 0.49% (n = 310,000) | AID 2237;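 active means B-score above 5 SD of library B-scores, and initial fluorescence ratio not above library mean plus 5 SD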;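 further: positive B-score marks a calcium rise read as TRPC4 activation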
# Target sequence (Q9QUQ5 whole entry, looked up): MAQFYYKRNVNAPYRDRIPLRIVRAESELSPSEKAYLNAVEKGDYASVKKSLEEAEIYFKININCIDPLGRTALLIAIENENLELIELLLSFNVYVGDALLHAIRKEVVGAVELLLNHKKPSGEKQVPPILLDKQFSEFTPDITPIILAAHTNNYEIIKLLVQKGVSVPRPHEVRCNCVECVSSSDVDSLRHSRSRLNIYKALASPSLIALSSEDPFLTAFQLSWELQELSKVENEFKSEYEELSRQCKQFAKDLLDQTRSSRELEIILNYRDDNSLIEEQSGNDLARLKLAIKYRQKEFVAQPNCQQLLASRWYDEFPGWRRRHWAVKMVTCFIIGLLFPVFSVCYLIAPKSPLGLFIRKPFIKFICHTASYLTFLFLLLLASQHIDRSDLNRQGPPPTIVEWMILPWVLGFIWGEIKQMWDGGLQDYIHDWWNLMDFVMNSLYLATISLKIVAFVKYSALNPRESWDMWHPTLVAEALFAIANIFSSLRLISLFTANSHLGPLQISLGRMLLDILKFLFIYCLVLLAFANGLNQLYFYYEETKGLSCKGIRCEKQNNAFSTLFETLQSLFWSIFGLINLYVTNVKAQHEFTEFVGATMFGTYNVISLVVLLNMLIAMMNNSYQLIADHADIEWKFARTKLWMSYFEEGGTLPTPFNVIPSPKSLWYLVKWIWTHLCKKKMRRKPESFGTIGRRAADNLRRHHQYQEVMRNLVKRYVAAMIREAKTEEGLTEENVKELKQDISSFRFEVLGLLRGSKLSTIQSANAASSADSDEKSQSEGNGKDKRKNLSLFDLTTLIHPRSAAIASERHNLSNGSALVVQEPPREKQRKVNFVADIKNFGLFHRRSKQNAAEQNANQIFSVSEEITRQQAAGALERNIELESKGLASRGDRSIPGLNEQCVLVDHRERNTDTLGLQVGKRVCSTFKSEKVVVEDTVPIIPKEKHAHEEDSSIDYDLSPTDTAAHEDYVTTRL
#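 Incubation: 45 min room-temperature Fluo4 loading, 110 s read / System: HEK293 cells stably co-expressing mouse TRPC4beta and mu-opioid receptor / Signal: Fluo4 fluorescence, kinetic / Control set: buffer (low) and maximal DAMGO (high) / Measure: integrated baseline-normalised fluorescence ratio, converted to per-well B score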
# TRPC4 inh – TRPC4 (mouse) channel inhibition | HEK293 TRPC4beta/mu-opioid, DAMGO-evoked Fluo4 calcium flux; hits give low values | B-score at 10 µM | actives 0.39% (n = 300,000);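 active means B-score over 3 SD under the library average, no early fluorescence shift, positive overall ratio signal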
#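 System: stable TRPC4beta/mu-opioid receptor HEK293 cells; Dosing: single-point compound dosing; Measured by: Fluo4 Ca2+ flux fluorescence; Read-out basis: per-well B score of integrated baseline-normalized Fluo4 ratio.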
# TRPC4 PAM – TRPC4 (mouse) allosteric potentiation. Q9QUQ5. HEK293 TRPC4beta/mu-opioid, DAMGO EC20, Fluo-4 Ca2+ flux; hits give high values. B-score at 10 µM. actives 0.42% (n = 310,000). AID 2227;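 active means B-score of calcium response area above 5 SD of library B-scores, with initial fluorescence ratio within 5 SD of library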;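 further: B-score of integrated fluorescence ratio over time as area under calcium response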
# TRPC6 inh – inhibitors of mouse TRPC6 channel. Q61143. B-score at 10 µM. actives 1.1% (n = 310,000). HEK293-TRPC6, membrane potential dye, ACh-evoked depolarization; hits give low values. AID 2553;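 active means B-score under library mean minus 3 SD, initial fluorescence not abnormally high, positive integrated signal ratio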;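 further: B-score derived from integrated fluorescence ratio over the kinetic read; more negative B-score means stronger inhibition of depolarization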
# TRPC6 act – activators of mouse TRPC6 channel; B-score at 10 µM; HEK293-TRPC6 membrane potential dye fluorescence; hits give high values; actives 0.13% (n = 310,000); Q61143; AID 2550;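 active means B-score of the integrated fluorescence ratio above library mean plus 3 SD, and starting fluorescence ratio within library mean plus 5 SD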;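 further: higher score means more depolarization so channel activation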
# TRPC4 spec 2 – second check of whether TRPC6 inhibitors also affect mouse TRPC4; shares compounds with TRPC6 inh; HEK293 TRPC4/MOR, membrane potential dye fluorescence; channel activated by saturating DAMGO dose; inhibition, % at 10 µM; actives 42% (n = 920); AID 2776;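 active means compounds whose fluorescence signal differed from control wells by over 3 SD, either direction, in both duplicate plates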
# TRPC4 spec – selectivity of TRPC6 inhibitors: effect on mouse TRPC4 | shares compounds with TRPC6 inh | HEK293 TRPC4/mu-opioid, membrane potential fluorescence | actives 61% (n = 920) | activity change, negative = inhibition, % at 10 µM;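 active means rise or fall in signal beyond 3 SD of buffer-only wells in both replicate plates, either sign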;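 further: integrated kinetic ratio of fluorescence range over baseline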
# HEK293 MPD ctr 2-1 – second check of TRPC6 inhibitor effects in parental HEK293 cells; shares compounds with TRPC6 inh; parental HEK293 membrane potential dye fluorescence; maximal acetylcholine challenge after compound addition; signal change vs control, % at 10 µM; actives 31% (n = 920);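 active means membrane potential signal moving either way by over 3 SD of the maximum-effect control, in both duplicate plates, meaning non-specific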
# HEK293 MPD ctr-1 – checks TRPC6 inhibitor effects in parental HEK293 cells; membrane potential signal change, % at 10 µM; actives 60% (n = 920); shares compounds with TRPC6 inh; parental HEK293 membrane potential dye fluorescence;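 active means membrane potential signal shifting up or down by more than 3 SD of buffer-only wells, on both duplicate plates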
# HEK293 MPD ctr-2 – parental HEK293 nonspecific activity of TRPC6 modulators; membrane potential dye fluorescence; actives 51% (n = 2,400); shares compounds with TRPC6 inh; membrane potential signal change, % at 10 µM; AID 488924;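 active means membrane potential signal moves up or down beyond 5 SD from buffer-only wells, on both duplicate plates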
# HEK293 MPD ctr 2-2 – second check of TRPC6 modulator effects in parental HEK293 cells. shares compounds with TRPC6 inh. membrane potential dye fluorescence; after compound, maximal acetylcholine stimulation. inhibition, % at 10 µM. actives 14% (n = 2,400);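 active means membrane potential signal drops by more than 5 SD from the mean control signal, in both duplicate plates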;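 further: plate controls were acetylcholine ECmax control wells for no effect and buffer only wells for full effect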
# TRPC4 ctr mod – tests whether TRPC6 modulators also affect mouse TRPC4 | shares compounds with TRPC6 inh | HEK293 TRPC4/mu-opioid, membrane potential fluorescence | percent change from control (negative = decrease, positive = increase), % at 10 µM | actives 69% (n = 2,400);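 active means membrane potential signal moved up or down beyond 5 SD of buffer control wells, in both duplicate plates, actives on both sides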;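 further: plate controls were assay buffer wells for no effect and DAMGO maximal-effect wells for full effect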
# TRPC4 ctr inh 2 – mouse TRPC4 off-target activity of TRPC6 modulators, second screen; shares compounds with TRPC6 inh; inhibition, % at 10 µM; actives 55% (n = 2,400); HEK293 TRPC4/mu-opioid, membrane potential dye fluorescence; stimulated with maximal-effect DAMGO;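 active means drop in membrane potential signal beyond 5 SD of the control wells in both duplicate plates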;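 further: TRPC4 counter screen for TRPC6 hits run under conditions tuned for TRPC6 not TRPC4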
# TRPC6 inh conf – mouse TRPC6 inhibitor confirmation | shares compounds with TRPC6 inh | HEK293-TRPC6, membrane potential dye, ACh-evoked depolarization | inhibition, % at 10 µM | actives 43% (n = 3,300) | AID 488960;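 active means fluorescence ratio falls more than 5 SD below the full-stimulation control mean, in both duplicate runs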;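 further: integrated fluorescence ratio of peak minus minimum over baseline after agonist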
# TRPC6 act confirm – mouse TRPC6 activator confirmation; shares compounds with TRPC6 inh; HEK293-TRPC6 membrane potential dye fluorescence, FDSS; activation, % at 10 µM; actives 11% (n = 2,800);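 active means ratio signal rise beyond 5 SD above unstimulated control wells' mean, seen in both duplicate runs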;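 further: plate controls were buffer EC0 wells for no effect and acetylcholine ECmax response for full effect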
# * hit, by the source's call; i = inactive; x = no result given.
SMILES,TRPC4 act,TRPC4 inh,TRPC4 PAM,TRPC6 inh,TRPC6 act,HEK293 MPD ctr-2,HEK293 MPD ctr 2-2,TRPC4 ctr mod,TRPC4 ctr inh 2,TRPC6 inh conf,others
COc1ccc(C(C(=O)NC2CCCC2)N(C(=O)CNC(=O)c2ccco2)c2cccnc2)cc1 (stereo not drawn),i,i,i,i,i,x,x,x,x,x,
CN1CCN(c2ccc([N+](=O)[O-])cc2NC(=O)c2ccccc2)CC1,i,i,i,-6.4*,i,-323%*,i,-50%*,36%*,i,TRPC6 act confirm=i
CS(=O)(=O)N1CCC(C(=O)Nc2ccc(F)cc2F)CC1,i,i,i,-6.3*,i,i,i,12%*,i,i,
COc1cc2ccccc2cc1C(=O)Nc1ccc(N2CCN(C)CC2)cc1,i,i,i,-5.5*,i,i,i,-12%*,64%*,60%*,TRPC6 act confirm=i
Cc1cc(S(=O)(=O)N2CCCCC2)ccc1OCC(=O)Nc1ccccc1,i,i,i,i,i,x,x,x,x,x,
CCN1CC(C)C(O)(c2ccccc2)CC1C (stereo not drawn),i,i,i,-7.2*,i,x,x,x,x,i,TRPC4 spec 2=i;TRPC4 spec=i;HEK293 MPD ctr 2-1=i;HEK293 MPD ctr-1=i;TRPC6 act confirm=i
CC(C)Cc1nnc(NC(=O)c2cc([N+](=O)[O-])ccc2N2CCOCC2)s1,i,i,i,-5.2*,i,i,i,i,i,i,TRPC6 act confirm=i
CC(=O)c1cnc(Nc2nc(C)c3ccc(C)cc3n2)nc1C,i,i,i,-5.7*,i,-154%*,81%*,-20%*,i,i,TRPC6 act confirm=i
Cc1ccc([N+](=O)[O-])cc1N=Nc1c(-c2ccc([N+](=O)[O-])cc2)[nH]n(C(N)=S)c1=O,i,i,i,-6.4*,i,i,i,i,48%*,48%*,TRPC6 act confirm=i
Cc1ccc(C(=O)NCCCNCCCNC(=O)c2ccc(C)nc2)cn1,i,i,i,i,i,x,x,x,x,x,
COc1ccc(NC(=O)C2CCCN(c3nn4c(=O)cc(C)nc4s3)C2)cc1 (stereo not drawn),i,i,i,i,i,x,x,x,x,x,
CS(=O)(=O)N(CC(=O)Nc1ccccc1Br)Cc1ccccc1,i,i,i,i,i,x,x,x,x,x,
Cc1ccc(C)c(NC(=O)c2ccc(S(=O)(=O)N(C)CC3CCCO3)cc2)c1 (stereo not drawn),i,i,i,i,i,x,x,x,x,x,
COc1ccc(CNC(C)C23CC4CC(CC(C4)C2)C3)c(OC)c1OC (stereo not drawn),i,i,i,-8.1*,i,x,x,x,x,96%*,TRPC4 spec 2=i;TRPC4 spec=35%*;HEK293 MPD ctr 2-1=i;HEK293 MPD ctr-1=19%*
O=c1[nH]c(SCc2ccccc2Cl)nc2c1CCC2,i,i,i,i,i,x,x,x,x,x,
O=C(COC(=O)C12CC3CC(CC(C3)C1)C2)Nc1nccs1,i,i,i,i,i,x,x,x,x,x,
C#CCOCCOCCOCCNc1nc(N2CCN(C(=O)[C@H]([C@@H](C)CC)n3cc([C@@H](N)Cc4ccc(O)cc4)nn3)CC2)nc(N2CCN(C(=O)[C@H]([C@@H](C)CC)n3cc([C@@H](N)Cc4ccc(O)cc4)nn3)CC2)n1,i,i,i,-6*,i,-102%*,i,-28%*,i,i,TRPC6 act confirm=i
COC(CNc1nc(SC)nc2sc3c(c12)CCN(C)C3)OC,i,i,i,i,i,x,x,x,x,x,
Cc1ccc2[nH]c(C(=O)N3CCCCC3)cc2c1,i,i,i,i,i,x,x,x,x,x,
c1ccc(N2CCN(Cc3nc4ccccc4[nH]3)CC2)nc1,i,i,i,i,i,x,x,x,x,x,
COc1cc(/C=C(\C#N)C(=O)c2c[nH]c3ccccc23)cc(OC)c1O,i,i,i,i,24*,256%*,i,72%*,i,i,TRPC6 act confirm=88%*
CN1CCN(/N=C/c2ccc(-c3ccc([N+](=O)[O-])cc3Cl)o2)CC1,i,i,i,i,13*,260%*,i,39%*,i,i,TRPC6 act confirm=92%*
CCNc1cc2n(c(=O)n1)CCc1cc(OC)c(OC)cc1-2,i,i,i,i,i,x,x,x,x,x,
COc1ccc2ccccc2c1/C=N/NC(=O)c1cccc(Br)c1,i,i,i,i,i,x,x,x,x,x,
CCN1CCN(c2nc3c(c(=O)[nH]c(=O)n3C)n2CCCSc2ncccn2)CC1,i,i,i,-5.4*,i,-188%*,i,-22%*,46%*,i,TRPC6 act confirm=i
CCCOc1ccc(NC(=O)CC2C(=O)N(CC)C(=S)N2CCNC(C)=O)cc1 (stereo not drawn),i,i,i,i,i,x,x,x,x,x,
CN1CCN(S(=O)(=O)c2ccc(Cl)c3ccccc23)CC1,i,i,i,i,i,x,x,x,x,x,
COc1ccc(OC)c(N/C(N)=N/c2nc(C)cc(C)n2)c1,i,i,i,i,i,x,x,x,x,x,
O=C(NCc1ccccc1)c1c[nH]c2ccc(S(=O)(=O)Nc3ccc4c(c3)OCCO4)cc2c1=O,i,i,i,-5.2*,i,i,i,i,i,i,TRPC6 act confirm=i
COc1ccc(/C=N/Nc2nc3ccccc3[nH]2)cc1OC,i,i,i,-5.2*,i,-101%*,i,-18%*,50%*,59%*,TRPC6 act confirm=i
